# PLK1 PBD inh: inhibitors of human Plk1 polo box domain binding; P53350; Plk1 PBD phosphopeptide binding, fluorescence polarization; inhibition, %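 (tested at about 20 µM)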; hit rate 0.13% among 97,000; AID 693; in the data active = inhibition above about 34%, passing the limit was not always enough
# HIV Rev-RRE inh: inhibitors of HIV-1 Rev-RRE RNA interaction. P05866. Rev peptide-RRE RNA binding, FRET. inhibition, % at 8 µM. hit rate 0.79% among 97,000. AID 704;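 active = inhibition above the screen-wide mean plus 3 SD, cut at about 35% in these data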;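 note: 0% = median DMSO wells and 100% = median Neomycin B control wells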
# Target sequence (P05866 whole entry, looked up): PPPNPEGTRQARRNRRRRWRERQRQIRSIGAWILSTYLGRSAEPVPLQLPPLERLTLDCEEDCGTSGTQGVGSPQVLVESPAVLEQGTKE
#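 Assay system: Rev peptide and RRE RNA, both fluorescently labelled; times: 5 min preincubation and 15 min binding, 25 °C; detection: FRET, ex 480 nm, em 540 and 671 nm; read-out basis: % inhibition from 671/540 nm acceptor-to-donor ratio, scaled between controls; benchmarks: DMSO low control, neomycin B high control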
# PostGolgi yeast: growth inhibition of a yeast mutant, post-Golgi transport screen. post-Golgi transport phenotypic cell assay. inhibition, % at 10 µM. hit rate 0.9% among 98,000;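 note: yeast cells grown in 1536-well plates; yeast grown about 18 h at 30C before absorbance read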
# PLK1 kinase inh: blocks human PLK1 kinase activity; recombinant PLK1 kinase, TR-FRET peptide phosphorylation; inhibition, % at 10 µM; hit rate 0.53% among 97,000; AID 619;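 active = inhibition of 50% or more in the single-concentration screen; inactive = inhibition below 50%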;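 note: 0% = DMSO max control and 100% = H-89 dihydrochloride min control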
# PostGolgi ctrl: yeast control strain growth, post-Golgi counter-screen | efflux-deficient yeast background strain, growth absorbance A615, 16 h | inhibition, % at 10 µM | hit rate 5% among 98,000 | AID 738
# EphB4 ephrin blk: blocks human EphB4 binding to ephrin-B2. P54760. EphB4 LBD / TNYL-RAW-Alexa532 peptide, fluorescence polarization. inhibition, % at 7 µM. hit rate 0.15% among 97,000. AID 720;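 active = inhibition above the screen-wide mean inhibition plus 3 SD, cut at about 15% in these data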;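 note: 0% = DMSO wells and 100% = excess unlabeled TNYL-RAW peptide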
# PLK1 confirm: PLK1 (human) kinase inhibition, confirmed; inhibition, % at 10 µM; AID 744; hit rate 20% among 210; recombinant PLK1 kinase, TR-FRET peptide phosphorylation; shares compounds with PLK1 kinase inh;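 active = inhibition at or above 50% in each of two repeat confirmation tests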;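 note: 0% = DMSO max control and 100% = H-89 kinase-blocked min control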
# Plk1 interf: interferes with the Plk1 assay readout, not true inhibition; shares compounds with PLK1 kinase inh; Plk1 TR-FRET assay interference, compound added post-reaction; inhibition (interference), % at 10 µM; 210 tested, under 10 active; AID 756;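 active = both duplicate runs show 50% or greater inhibition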;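 note: 0% = DMSO max control and 100% = H-89 min control inhibited reaction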
# Starred values were filed as active, the others as inactive; x = no result given. Most compounds without a hit are left out; they make up all but 6.4% or so of the library. Cut-off read from the data, not from the text of the source, unless noted: active = inhibition above about 30%; inactive = the rest.
SMILES,PLK1 PBD inh,HIV Rev-RRE inh,PostGolgi yeast,PLK1 kinase inh,PostGolgi ctrl,EphB4 ephrin blk,PLK1 confirm,Plk1 interf
CCOC(=O)N1CC=C2C(C#N)=C(N)C(C#N)(C#N)[C@H](c3cccs3)C2C1 (some centres undefined),-31,21,x,-3,x,-6,x,x
Cc1ccc(S(=O)(=O)Cc2ccc(C(=O)O)o2)cc1,10,4,-2,-20,3,3,x,x
CC1CCCCN1C(=O)CSc1nnc(CSc2ncccn2)n1C (centres undefined),-19,-2,7,-10,18,0,x,x
O=C(Nc1ccccc1)c1ccc(NC2CCCCC2)c(S(=O)(=O)N2CCOCC2)c1,-17,1,-1,-10,28,0,x,x
CCOC(=O)c1[nH]c(C)c(C(=O)NCCN2CCOCC2)c1C,-21,7,3,74*,11,4,-10,-52
CCN(CC)CCNC(=O)c1cn(CC)c2ccc(S(=O)(=O)N(C)C)cc2c1=O,-19,3,-3,-5,3,-7,x,x
CCOC(=O)C(C(=O)OCC)C(C(=O)OCC)N1CCOCC1 (centres undefined),6,12,4,-12,5,6,x,x
CCCCCCCC(=O)N/N=C(\C)c1cccnc1,7,6,x,-2,x,-1,x,x
CC1Cc2ccccc2N1C(=O)c1cnc2n(c1=O)CCS2 (centres undefined),8,9,-2,70*,27,4,-9,-53
O=C(Nc1ncc2c(n1)-c1ccccc1CC2)c1ccc(Cl)cc1,-10,5,-4,123*,13,1,12,-46
Cc1ccc(Cl)cc1N1CCN(C(c2ccc(C#N)cc2)c2nnnn2C2CCCC2)CC1 (centres undefined),-5,4,-6,-3,2,-1,x,x
Cc1nc2c([nH]1)C1(CCN(Cc3ccccc3)CC1)C(C#N)=C(N)O2,1,28,-7,70*,0,-2,72*,-56
CCOC(=O)C1CCN(C(c2ccc(OC)c(OC)c2)c2sc3nc(C)nn3c2O)CC1 (centres undefined),x,x,-1,x,-1,x,x,x
O=C(NCCCN1CCOCC1)c1cc(-c2ccc3c(c2)OCO3)nc2ccccc12,28,0,-2,72*,0,-5,-1,-51
CCc1nc2sc3ccccc3c(=O)c2c(=O)n1CCOC,-16,1,-10,0,-20,8,x,x
O=C(COC(=O)c1cncc(Br)c1)NCCC1=CCCCC1,15,10,5,-5,4,0,x,x
O=C(Nc1cccnc1)c1cnn2cccnc12,1,5,24,76*,-1,7,63*,-52
N#Cc1c(NC(=O)CSc2ncnc3sccc23)oc(-c2ccco2)c1-c1ccco1,-4,31,3,77*,8,-1,-9,-53
Cc1cc(C)cc(N(CC(=O)NCc2ccc3c(c2)OCO3)C(=O)CCC(=O)Nc2ccccn2)c1,18,0,4,-9,1,-4,x,x
CCCc1[nH]nc2c1C(c1ccccc1OC)C(C#N)=C(N)O2 (centres undefined),13,-3,6,-2,6,-7,x,x
CCOc1ccc(-c2nc(CSCC(=O)N3CCN(C(=O)c4ccco4)CC3)c(C)o2)cc1,-3,6,-1,74*,1,4,-14,-52
Cc1cc(C)nc(N2CCC(CNC(=O)CCc3ccccc3)CC2)n1,1,1,-11,-16,3,6,x,x
Cc1cccc(N=Nc2c(N)n[nH]c2-c2ccc(Cl)cc2)c1,-3,10,5,71*,34*,2,59*,-49
CCCN1CCN(CCCNC(=O)CCNC(=O)Cn2ccc3ccccc3c2=O)CC1,-14,11,-3,-7,-10,-5,x,x
CCCCOC(=O)CCn1c(=S)oc2ccccc21,13,5,-2,125*,14,2,-8,-52
SMILES,PLK1 PBD inh,HIV Rev-RRE inh,PostGolgi yeast,PLK1 kinase inh,PostGolgi ctrl,EphB4 ephrin blk,PLK1 confirm,Plk1 interf
Cc1cc(N)ccc1N1CCCC1,11,0,-3,80*,15,13,20,-24
Cc1ccc2c(c1)C(c1ccccc1)N(C(=O)C(C)C)CC(=O)N2 (centres undefined),-17,-1,1,71*,5,-3,-15,-51
CC(C(=O)NCc1ccc2c(c1)OCO2)N1c2cccc3cccc(c23)S1(=O)=O (centres undefined),6,10,-6,48,18,10,x,x
COC(=O)c1ccccc1NC(=O)CSc1nc(N)cc(N)n1,42,4,-4,71*,1,-1,-5,-44
c1ccc(N2CCN(Cc3cn4cccnc4n3)CC2)cc1,-16,-2,-1,-14,6,-3,x,x
Cc1ccc(CC2CC(=O)N(c3cc(C)on3)C2=O)cc1 (centres undefined),6,-1,-2,70*,26,1,-10,-54
c1ccc2c(-c3ccncc3)c[nH]c2c1,-16,0,0,78*,6,10,71*,-60
COC(=O)CSc1nc2cc(OC)ccc2cc1C#N,-5,8,0,87*,7,-11,-8,-53
Cc1ccc(-c2nc(CS(=O)CC(=O)NCCCN3CC(C)CC(C)C3)c(C)o2)cc1 (centres undefined),-6,5,5,76*,4,-1,-15,-56
Cn1nnnc1SCC(=O)Nc1ccc(N2CCOCC2)cc1,-13,9,-4,75*,1,4,-3,-54
Cn1cnnc1SCC(=O)Nc1ccc2nc(SCc3ccccc3Cl)sc2c1,-25,-2,x,-9,x,-4,x,x
NNc1ncnc2c1cnn2-c1ccccc1,13,7,17,75*,0,4,68*,-60
NC1=CC(=O)c2cccc3cccc1c23,17,56*,x,78*,x,13,21,-17
Cc1c(NS(=O)(=O)c2ccccc2)c(=O)n(-c2ccccc2)n1C,33,8,8,-4,0,7,x,x
CCC(C)Sc1nnc(Cc2cc(=O)[nH]c(=O)[nH]2)n1-c1ccc(F)cc1 (centres undefined),16,-4,1,72*,5,-7,-8,-49
CC(=O)C1C(c2ccc(F)c(F)c2)NC(=O)NC1(O)C(F)(F)F (centres undefined),-19,5,x,-7,x,1,x,x
c1ccc(COc2ccc(Nc3ncnc4nc[nH]c34)cc2)cc1,-19,4,-1,72*,70*,-6,44,-52
COc1ccc(S(=O)(=O)Cc2ccc(C(=O)N3CCN(c4cccc(C)c4)C(C)C3)o2)cc1 (centres undefined),-6,8,-8,73*,47*,2,-3,-51
CCCCc1nnc(NC(=O)CSc2nc(=O)cc(N)n2-c2cccc(C)c2)s1,12,3,14,-13,0,-3,x,x
C#CC(CC)(CC)NC(=S)Nc1cccc(C(C)=O)c1,-9,12,x,-13,x,-6,x,x

# Source: PubChem
